In ChEMBL document CHEMBL1130321, “Synthesis and in vitro activity of 3 beta-substituted-3 alpha-hydroxypregnan-20-ones: allosteric modulators of the GABAA receptor” (J Med Chem, 1997):
pIC50: −log10 of the molar value.

Assays:
[1] = molecular target: GABA-A receptor; anion channel; assay: Ability to allosterically modulate the binding of [35S]TBPS to gamma-aminobutyric-acid A receptor in rat brain cortical P2 membranes.; assay type: cell membranes, Membrane
Method in brief: (§1)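 Rat cortical P2 membranes washed in 200 mM NaCl/50 mM Na-K phosphate pH 7.4. Incubated with 2 nM [35S]TBPS, 5 µM GABA and compound at nine concentrations from 1 nM to 10 µM final (DMSO 0.5% final), 90 min at room temperature. Nonspecific binding was defined with 2 µM unlabeled TBPS. Read-out was filtration and scintillation counting. IC50 and Imax came from partial or full inhibition fits chosen by F-test. Values are mean ± SEM of 3-9 experiments.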

Rattus norvegicus [2] = organism: Rattus norvegicus; assay: Percent of maximal extent of inhibition was calculated by fitting [35S]TBPS inhibition data to a sigmoid function (rat brain cortical P2 membranes) at 10 uM concentration; assay type: functional
Method in brief: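 Rat cortical P2 membranes washed in 200 mM NaCl/50 mM Na-K phosphate, pH 7.4. Incubated 90 min at room temperature with 2 nM [35S]TBPS, 5 μM GABA and steroid in DMSO (0.5% final). Nonspecific binding defined with 2 μM unlabeled TBPS. Filtration, scintillation counting. Partial or full inhibition model chosen by F-test.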

Rattus norvegicus [3] = organism: Rattus norvegicus; assay: Percent of maximal extent of inhibition was calculated by fitting [35S]TBPS inhibition data to a sigmoid function (rat brain cortical P2 membranes).; assay type: functional; method in brief: as §1
[4] = molecular target: GABA-A receptor; anion channel; assay: Allosteric modulation of [35S]TBPS binding to Gamma-aminobutyric acid A receptor in rat brain cortical P2 membranes (inhibits binding with two components); assay type: cell membranes, Membrane; method in brief: as §1

Row | SMILES | pIC50 [1] | Imax (Rattus norvegicus [2]) [%] | Imax (Rattus norvegicus [3]) [%] | pIC50 [4]
1 | CSC[C@@]1(O)CC[C@@]2(C)[C@@H](CC[C@@H]3[C@@H]2CC[C@]2(C)[C@@H](C(C)=O)CC[C@@H]32)C1 | < 5.00 | 46 | – | –
2 | CC(=O)[C@H]1CC[C@H]2[C@@H]3CC[C@@H]4C[C@H](O)CC[C@]4(C)[C@H]3CC[C@]12C [ELTANOLONE] | – | – | 65 | 7.36
